Calls of active or inactive are those of the source.
What was measured:
[1] = target: T1, ATP-dependent translocase ABCB1 (Homo sapiens, UniProt P08183); experiment: Inhibition of MDR1 (unknown origin) expressed in MDCK cells assessed as reduction in calcein-AM efflux preincubated for 30 mins followed by calcein-AM addition measured after 30 mins by fluorescence assay; format: cell-based
How it was run: (§1)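 Competition with P-gp-mediated efflux of the pro-fluorescent substrate calcein-AM in MDCK-MDR1 cells, reported as EC50. Means of three independent experiments, samples in duplicate.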

[2] = target: T2, Broad substrate specificity ATP-binding cassette transporter ABCG2 (Homo sapiens, UniProt Q9UNQ0); experiment: Inhibition of BCRP (unknown origin) expressed in MDCK cells assessed as reduction in Hoechst 33342 efflux at 100 uM preincubated for 30 mins followed by Hoechst 3334 addition measured after 30 mins by fluorescence assay; format: cell-based; conditions: 0.5 h
T2 sequence (Q9UNQ0 whole entry): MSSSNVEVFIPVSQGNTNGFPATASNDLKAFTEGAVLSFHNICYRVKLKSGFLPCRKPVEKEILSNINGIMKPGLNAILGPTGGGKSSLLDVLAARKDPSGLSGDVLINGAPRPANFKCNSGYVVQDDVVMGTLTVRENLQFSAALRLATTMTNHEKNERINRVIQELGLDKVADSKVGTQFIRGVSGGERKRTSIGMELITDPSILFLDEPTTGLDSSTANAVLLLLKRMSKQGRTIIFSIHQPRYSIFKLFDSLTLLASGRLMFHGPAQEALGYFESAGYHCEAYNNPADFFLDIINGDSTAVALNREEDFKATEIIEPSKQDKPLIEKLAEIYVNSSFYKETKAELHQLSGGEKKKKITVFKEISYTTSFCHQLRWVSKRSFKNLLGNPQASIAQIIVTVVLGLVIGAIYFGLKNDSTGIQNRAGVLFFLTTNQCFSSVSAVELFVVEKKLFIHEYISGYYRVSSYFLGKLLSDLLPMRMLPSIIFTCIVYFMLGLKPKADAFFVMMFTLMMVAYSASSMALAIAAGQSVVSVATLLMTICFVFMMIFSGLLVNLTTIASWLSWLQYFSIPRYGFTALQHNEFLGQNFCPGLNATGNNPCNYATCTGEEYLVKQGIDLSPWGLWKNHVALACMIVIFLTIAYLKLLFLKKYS
How it was run: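 Interference with BCRP-mediated transport of the fluorescent substrate Hoechst 33342. Not active defined at 100 μM. Means of three independent experiments, duplicate samples.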

[3] = target: T3, Multidrug resistance-associated protein 1 (Homo sapiens, UniProt P33527); experiment: Inhibition of MRP1 (unknown origin) expressed in MDCK cells assessed as reduction in calcein-AM efflux at 100 uM preincubated for 30 mins followed by calcein-AM addition measured after 30 mins by fluorescence assay; format: cell-based; conditions: 0.5 h
How it was run: (§2)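 Interference with MRP1-mediated transport of pro-fluorescent calcein-AM, reported as EC50. Not active defined at 100 μM. Means of three independent experiments, duplicate samples.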

[4] = target: T1, ATP-dependent translocase ABCB1; experiment: Inhibition of MDR1 (unknown origin) expressed in MDCK cells assessed as reduction in ATP consumption after 2 hrs by ATPlite assay; format: cell-based
How it was run: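 ATP cell level depletion measured in MDCK-MDR1 cells. Means of three independent experiments, samples analysed in duplicate.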

[5] = Efflux ratio of apparent permeability from basolateral to apical over apical to basolateral side in human Caco2 cells at 100 uM after 120 mins; format: ADME, cell-based; conditions: Caco-2
How it was run: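 Bidirectional permeability across Caco-2 monolayers. Papp expressed as the basolateral-to-apical over apical-to-basolateral (BA/AB) ratio. Values from two independent experiments. A ratio >2 is read as substrate behaviour, <2 as inhibitor.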

[6] = target: T3, Multidrug resistance-associated protein 1; experiment: Inhibition of MRP1 (unknown origin) expressed in MDCK cells assessed as reduction in calcein-AM efflux preincubated for 30 mins followed by calcein-AM addition measured after 30 mins by fluorescence assay; format: cell-based; how it was run: as §2
MDCK [7] = experiment: Cytotoxicity against MDCK cells over-expressing MDR1 at 0.1 to 25 uM after 48 to 72 hrs by MTT assay; format: ADME, cell-based, Canis lupus familiaris; conditions: dog
[8] = target: T1, ATP-dependent translocase ABCB1; experiment: Inhibition of MDR1 (unknown origin) expressed in MDCK cells assessed as increase in doxorubicin-induced cytotoxicity at 10 uM after 48 hrs by MTT assay relative to control; format: cell-based; set-up: scale not given: the % may be the effect or the level left
How it was run: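 MDCK-MDR1 cells treated for 48 h with compound at 10 μM, alone or together with doxorubicin at 10 μM. Antiproliferative effect compared with doxorubicin 10 μM alone.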

MDCK [9] = experiment: Downregulation of MDR1 protein expression in MDCK-MDR1 cells at 10 uM after 48 hrs by immunoblot analysis; format: functional, cell-based; conditions: Canis lupus familiaris
How it was run: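 Immunoblot of P-gp in MDCK-MDR1 cells treated at 10 μM for 48 h, with untreated cells as control. Protein extracted after incubation, actin used as loading control. Blot representative of 3 experiments.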

[10] = Inhibition of P-gp (unknown origin); set-up: species or system Homo sapiens; how it was run: as §1

T1 sequence (P08183 whole entry): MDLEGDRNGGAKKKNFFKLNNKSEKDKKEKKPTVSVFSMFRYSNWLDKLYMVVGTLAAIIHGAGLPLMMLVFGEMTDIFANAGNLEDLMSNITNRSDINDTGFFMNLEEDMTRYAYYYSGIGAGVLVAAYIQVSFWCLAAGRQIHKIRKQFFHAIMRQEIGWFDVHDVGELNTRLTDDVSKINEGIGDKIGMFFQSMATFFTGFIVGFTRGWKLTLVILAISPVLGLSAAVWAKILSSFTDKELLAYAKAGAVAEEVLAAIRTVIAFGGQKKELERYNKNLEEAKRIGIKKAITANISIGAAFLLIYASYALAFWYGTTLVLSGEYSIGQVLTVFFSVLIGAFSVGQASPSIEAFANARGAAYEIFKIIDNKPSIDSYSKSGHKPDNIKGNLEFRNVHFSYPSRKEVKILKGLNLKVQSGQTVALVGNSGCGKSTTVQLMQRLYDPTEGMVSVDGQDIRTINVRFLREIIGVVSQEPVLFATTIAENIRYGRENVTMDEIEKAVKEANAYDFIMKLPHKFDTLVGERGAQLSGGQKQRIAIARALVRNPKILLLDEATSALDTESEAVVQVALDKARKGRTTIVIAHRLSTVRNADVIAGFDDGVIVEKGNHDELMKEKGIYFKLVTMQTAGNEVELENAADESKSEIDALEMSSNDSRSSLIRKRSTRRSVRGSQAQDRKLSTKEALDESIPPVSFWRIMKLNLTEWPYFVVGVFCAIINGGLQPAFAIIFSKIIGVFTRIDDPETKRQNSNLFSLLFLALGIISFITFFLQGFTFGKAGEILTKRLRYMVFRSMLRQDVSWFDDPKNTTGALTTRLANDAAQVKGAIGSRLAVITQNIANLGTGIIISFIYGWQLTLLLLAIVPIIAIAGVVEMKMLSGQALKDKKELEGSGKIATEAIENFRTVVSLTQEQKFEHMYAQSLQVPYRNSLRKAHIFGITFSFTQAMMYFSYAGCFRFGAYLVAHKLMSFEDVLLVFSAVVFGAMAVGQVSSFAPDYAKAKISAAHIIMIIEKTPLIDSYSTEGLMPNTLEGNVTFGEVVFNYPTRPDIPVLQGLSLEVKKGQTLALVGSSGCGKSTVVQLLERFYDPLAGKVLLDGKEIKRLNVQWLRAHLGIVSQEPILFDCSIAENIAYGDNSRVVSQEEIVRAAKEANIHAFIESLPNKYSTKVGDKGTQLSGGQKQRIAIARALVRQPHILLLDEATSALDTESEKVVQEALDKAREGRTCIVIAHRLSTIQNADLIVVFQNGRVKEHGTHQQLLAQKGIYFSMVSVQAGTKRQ
T3 sequence (P33527 whole entry): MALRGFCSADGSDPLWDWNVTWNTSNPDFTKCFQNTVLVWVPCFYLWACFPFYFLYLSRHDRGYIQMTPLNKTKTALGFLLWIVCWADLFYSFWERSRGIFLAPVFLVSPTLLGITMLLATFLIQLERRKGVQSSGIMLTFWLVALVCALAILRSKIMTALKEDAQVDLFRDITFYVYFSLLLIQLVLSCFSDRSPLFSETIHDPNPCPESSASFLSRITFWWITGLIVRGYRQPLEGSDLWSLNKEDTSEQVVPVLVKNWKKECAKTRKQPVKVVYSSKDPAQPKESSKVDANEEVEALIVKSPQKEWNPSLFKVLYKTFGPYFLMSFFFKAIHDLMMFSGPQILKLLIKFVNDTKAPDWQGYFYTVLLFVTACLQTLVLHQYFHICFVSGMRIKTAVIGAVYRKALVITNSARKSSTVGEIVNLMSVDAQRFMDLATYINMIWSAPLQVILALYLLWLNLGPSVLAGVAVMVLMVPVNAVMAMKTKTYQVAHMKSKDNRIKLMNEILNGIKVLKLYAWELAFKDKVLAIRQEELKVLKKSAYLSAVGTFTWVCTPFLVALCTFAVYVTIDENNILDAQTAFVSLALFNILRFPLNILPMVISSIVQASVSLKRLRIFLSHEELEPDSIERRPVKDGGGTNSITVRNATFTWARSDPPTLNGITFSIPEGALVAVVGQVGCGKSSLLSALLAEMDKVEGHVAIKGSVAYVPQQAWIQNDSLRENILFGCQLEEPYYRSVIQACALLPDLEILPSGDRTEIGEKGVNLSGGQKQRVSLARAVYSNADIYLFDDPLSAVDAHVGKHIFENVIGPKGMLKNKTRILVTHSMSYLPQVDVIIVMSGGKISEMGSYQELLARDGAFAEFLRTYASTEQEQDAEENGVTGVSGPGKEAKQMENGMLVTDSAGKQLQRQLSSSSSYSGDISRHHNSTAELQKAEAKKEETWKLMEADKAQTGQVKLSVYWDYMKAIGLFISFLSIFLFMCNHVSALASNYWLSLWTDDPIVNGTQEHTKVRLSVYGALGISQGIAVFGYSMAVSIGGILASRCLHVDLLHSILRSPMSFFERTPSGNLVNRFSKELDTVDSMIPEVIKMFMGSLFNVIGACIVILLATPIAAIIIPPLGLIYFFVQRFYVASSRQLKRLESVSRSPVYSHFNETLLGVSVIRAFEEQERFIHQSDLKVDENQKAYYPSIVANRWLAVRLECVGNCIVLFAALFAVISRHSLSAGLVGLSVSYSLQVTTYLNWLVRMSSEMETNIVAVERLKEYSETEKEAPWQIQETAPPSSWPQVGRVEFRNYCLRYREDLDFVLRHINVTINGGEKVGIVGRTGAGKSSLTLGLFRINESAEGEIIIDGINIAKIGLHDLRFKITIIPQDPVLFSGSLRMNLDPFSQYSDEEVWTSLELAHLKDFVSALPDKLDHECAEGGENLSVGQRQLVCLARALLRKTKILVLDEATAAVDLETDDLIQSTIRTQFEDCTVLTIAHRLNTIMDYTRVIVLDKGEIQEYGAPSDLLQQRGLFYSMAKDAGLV

Structure (SMILES)	EC50 [1] [µM]	inhibition (INH) [2]	inhibition (INH) [3]	inhibition (INH) [4]	efflux ratio at 2 h, 100 µM [5]	EC50 [6] [µM]	Activity (MDCK [7])	Activity [8] [%]	Activity (MDCK [9])	EC50 [10] [µM]
COc1cc2c(cc1OC)CN(Cc1ccc(-c3ccc(O)cc3F)cc1)CC2	2.17	Not Active	Not Active	Active	4.5					
COc1cc(-c2ccc(CN3CCc4cc(OC)c(OC)cc4C3)cc2)ccc1O	2	Not Active	Not Active	Active	3.9					
COc1cc2c(cc1OC)CN(Cc1ccc(-c3ccc(O)cc3)c(OC)c1)CC2	1.51	Not Active		Active	4.4	38	Non-Toxic	15	inactive	
COc1cc2c(cc1OC)CN(Cc1ccc(-c3ccc(O)c(N)c3)cc1)CC2	6.9	Not Active	Not Active	Active	7.5					
COc1cc2c(cc1OC)CN(Cc1ccc(-c3ccc(O)cc3OC)cc1)CC2	1.86	Not Active		Active	3.5	62	Non-Toxic	60	inactive	
COc1cc2c(cc1OC)CN(Cc1ccc(-c3ccc(O)cc3N)cc1)CC2	5.4	Not Active	Not Active	Active	4.5					
COc1cc2c(cc1OC)CN(Cc1ccc(-c3ccc(O)cc3)c(F)c1)CC2	6.2	Not Active	Not Active	Active	3.7					
COc1cc(-c2ccc(O)cc2)ccc1CN1CCc2cc(OC)c(OC)cc2C1	1.6	Not Active	Not Active	Active	4.5		Non-Toxic	15	inactive	
COc1cc2c(cc1OC)CN(Cc1ccc(-c3ccc(O)c(F)c3)cc1)CC2	2.8	Not Active	Not Active	Active	4.9					
COc1cc2c(cc1OC)CN(Cc1ccc(-c3ccc(O)cc3)cc1F)CC2	4.73	Not Active	Not Active	Active	4.1					
COc1cc2c(cc1OC)CN(Cc1ccc(-c3ccc(O)cc3)cc1[N+](=O)[O-])CC2	8.4	Not Active	Not Active	Active	5.8					
COc1cc2c(cc1OC)CN(Cc1ccc(-c3ccc(O)cc3[N+](=O)[O-])cc1)CC2	2.54	Not Active	Not Active	Active	11.2					
COc1cc2c(cc1OC)CN(Cc1ccc(-c3ccc(O)cc3)cc1)CC2				Active				20	inactive	0.69
COc1cc2c(cc1OC)CN(Cc1ccc(-c3ccc(O)c([N+](=O)[O-])c3)cc1)CC2	12.7	Not Active		Active	6.3	28.9				
COc1cc2c(cc1OC)CN(Cc1ccc(-c3ccc(O)cc3)c([N+](=O)[O-])c1)CC2	15.2	Not Active	Not Active	Active	2.9					

Reference: ChEMBL document CHEMBL4257505, “New tetrahydroisoquinoline-based P-glycoprotein modulators: decoration of the biphenyl core gives selective ligands” (Medchemcomm, 2018)
